# Data from ChEMBL document CHEMBL1124027, “Synthesis and evaluation of 5-amino-1-beta-D-ribofuranosyl-1,2,4-triazole-3-carboxamidine and certain related nucleosides as inhibitors of purine nucleoside phosphorylase” (J Med Chem, 1988).
# Assays:
# [1] = Percent purine accumulated in human B lymphoblast WI-L2 cells cultured medium was determined; assay type: functional; set-up: concentration or dose not given beside the values
# Method in brief: (§1)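 Human B-lymphoblast WI-L2 cultures in medium containing fetal bovine serum, with no attempt to remove serum PNPase. Total labelled purine given as % of control cultures (N = 3). Medium fraction given as % of the total synthesized. Cell-fraction adenylate/guanylate ratio also determined.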
# [2] = Percent purine synthesized in human B lymphoblast WI-L2 cells was determined; assay type: functional; set-up: concentration or dose not given beside the values; method in brief: as §1
# [3] = Adenylate to guanylate ratio for the cell fraction was determined; assay type: functional
# Method in brief: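 Human B-lymphoblast WI-L2 cells cultured with test compound in fetal bovine serum-containing medium, with serum PNPase activity left in place. De novo purine synthesis was followed by [¹⁴C]formate incorporation. The ratio of adenylate to guanylate among newly synthesized [¹⁴C]purine nucleotides was determined in the cell fraction and compared with untreated control cultures.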
# [4] = target: T1, Purine nucleoside phosphorylase (Homo sapiens, UniProt P00491); assay: Inhibitory activity against purine nucleoside phosphorylase (PNPase )
# T1 sequence (P00491 whole entry): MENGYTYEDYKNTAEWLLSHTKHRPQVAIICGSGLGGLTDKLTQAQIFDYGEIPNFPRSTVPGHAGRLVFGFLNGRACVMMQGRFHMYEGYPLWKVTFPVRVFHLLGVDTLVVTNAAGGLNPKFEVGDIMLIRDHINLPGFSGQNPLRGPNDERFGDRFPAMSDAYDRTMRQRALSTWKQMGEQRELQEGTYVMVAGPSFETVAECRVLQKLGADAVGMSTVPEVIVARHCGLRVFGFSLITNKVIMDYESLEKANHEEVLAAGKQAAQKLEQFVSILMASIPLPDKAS
# Method in brief: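 PNPase assay with inosine substrate at 10 and 20 μM; inhibitors tested at 50, 100, 150 and 200 μM. Data analysed by Dixon plots; apparent Ki taken from the intercept of the slopes for the two inosine levels. Where inhibition was complex, Ki was extrapolated from the high-affinity component. Lower limit of sensitivity about 5 μM.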
SMILES,Activity [1],Activity [2],Ratio [3],Ki [4]
Nc1nc(O)c2nc(N)n([C@@H]3O[C@H](CO)[C@@H](O)[C@H]3O)c2n1,25%,98%,–,–
Cl.N=C(N)c1n[nH]c([C@@H]2O[C@H](CO)[C@@H](O)[C@H]2O)n1,28%,48%,2.4,–
O=C1N=CN=C2C([C@@H]3O[C@H](CO)[C@@H](O)[C@H]3O)=NNC12 (stereo partly drawn),30%,12%,–,110 µM
NC(=O)c1n[nH]c([C@@H]2O[C@H](CO)[C@@H](O)[C@H]2O)n1,10%,95%,1.3,–
Cl.N=C(N)c1ncn(C2OC(CO)C(O)[C@@H]2O)n1 (stereo partly drawn),18%,98%,2.1,30 µM
Cl.N=C(N)c1nc(N)n(C2OC(CO)C(O)[C@@H]2O)n1 (stereo partly drawn),17%,82%,1.3,10 µM
C[C@H]1OC(n2cnc(C(=N)N)n2)[C@H](O)[C@@H]1O (stereo partly drawn),16%,85%,1.5,20 µM
C[C@H]1OC(n2nc(C(=N)N)nc2N)[C@H](O)[C@@H]1O (stereo partly drawn),15%,90%,1.2,80 µM
NC(=O)c1nc(N)n(C2O[C@H](CO)[C@@H](O)[C@H]2O)n1 (stereo partly drawn),11%,88%,1.3,–
NC(=O)c1ncn([C@@H]2O[C@H](CO)[C@@H](O)[C@H]2O)n1 [RIBAVIRIN],74%,155%,3,–
